Drawing on ChEMBL document CHEMBL1152315, “Benzophenone derivatives from the fruits of Garcinia multiflora and their anti-inflammatory activity” (J Nat Prod, 2009), this text covers IC50 for twelve compounds.

The nature of assay [1]: Antiinflammatory activity in human neutrophils assessed as inhibition of fMet-Leu-Phe/Cytochalasin B-induced elastase release treated 5 mins before fMet-Leu-Phe/Cytochalasin B challenge. The class given is functional, cell-based. To be noted: Neutrophil. In short, it runs like this:
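Neutrophils from venous blood of healthy adult donors (20-28 y), isolated by dextran sedimentation, Ficoll Hypaque and hypotonic erythrocyte lysis; 6 × 10^5/mL with MeO-Suc-Ala-Ala-Pro-Val-p-nitroanilide substrate (100 µM), 37 °C for 2 min, then compound for 5 min. Stimulated with fMLP (100 nM)/CB (0.5 µg/mL). Absorbance at 405 nm monitored continuously; expressed as percent of drug-free activated control.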

A short description of assay [2]: Antiinflammatory activity in human neutrophils assessed as inhibition of fMet-Leu-Phe/Cytochalasin B-induced superoxide anion generation treated 5 mins before fMet-Leu-Phe/Cytochalasin B challenge by spectrophotometry. Format: functional, cell-based. To be noted: Neutrophil. In a few lines: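 Donor neutrophils (6 × 10^5/mL, Ca2+-free HBSS pH 7.4) were given 0.5 mg/mL ferricytochrome c and 1 mM Ca2+, held at 37 °C for 2 min, then exposed to compound (10-0.01 µg/mL) or DMSO for 5 min. Cytochalasin B (1 µg/mL) was added for 3 min, then fMLP (100 nM) for 10 min. SOD-inhibitable cytochrome c reduction was read at 550 nm (ε 21.1/mM/10 mm).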

pIC50: −log10 of the molar value. Where only a bound is given, the exact number is not on record here.

In general, pIC50 refers to the IC50 on a negative log10 scale, so that one unit is a factor of ten. `CC(C)=CCC/C(C)=C/CC/C(C)=C/CC/C=C(\C)CC/C=C(\C)CCC=C(C)C` [SQUALENE]: the pIC50 in assay [1] and in assay [2] was < 4.52 in each case.

In the case of `c1ccc2c(c1)[I+]c1ccccc1-2` [DIPHENYLENEIODONIUM], the pIC50 in assay [2] was 5.77.

As for `C=C(C)[C@@H](CC=C(C)C)C[C@@]12C[C@H]3C[C@@H](C(C)(C)O)[C@](C(=O)c4ccccc4)(C1=O)C(=O)[C@@](CC(O)C(C)(C)O)(C2=O)C3(C)C` (some centres not stated) [GARCIMULTIFLORONE C], the pIC50 in assay [1] was 4.92; in assay [2], 5.14.

Turning to `CC(C)=CC[C@H]1C[C@@]23C[C@@H](CC=C(C)C)C(C)(C)[C@@](CC=C(C)C)(C(=O)C(C(=O)c4ccccc4)=C2OC1(C)C)C3=O`, the negative-log IC50 (pIC50) in assay [1] was 5.94; in assay [2], 6.06.

Turning to `COc1cc2ccc(=O)oc2c(OC)c1OC` [FRAXIDIN METHYL ETHER], the pIC50 in assay [1] and in assay [2] was < 4.52 throughout.

In the case of `C=C(C)[C@@H](CC=C(C)C)C[C@@]12C[C@@H](CC=C(C)C)C(C)(C)[C@]3(C=CC(C)(C)OC3=C(C(=O)c3ccccc3)C1=O)C2=O` [GARCIMULTIFLORONE B], the pIC50 in assay [1] was 6.85; in assay [2], 6.96.

Consider `COc1cc2ccc(=O)oc2cc1OC` [SCOPARONE], for which the negative-log IC50 (pIC50) in assay [1] and in assay [2] was < 4.52 in each case.

As to `C=C(C)[C@@H](CC=C(C)C)C[C@@]12C[C@@H](CC=C(C)C)C(C)(C)[C@]3(C=CC(C)(C)OC3=C(C(=O)c3cccc(O)c3)C1=O)C2=O` [13-HYDROXYGARCIMULTIFLORONE B], the pIC50 in assay [1] is 6.07; in assay [2] it was 6.40.

As for `CC[C@H](CC[C@@H](C)[C@H]1CC[C@H]2[C@@H]3CC=C4CC(=O)CC[C@]4(C)[C@H]3CC[C@]12C)C(C)C` [BETA-SITOSTENONE], the pIC50 in assay [1] and in assay [2] was < 4.52 throughout.

As to `CC(C)=CCC/C(C)=C/CC/C(C)=C/CC[C@]1(C)CCc2cc(O)cc(C)c2O1` [DELTA-TOCOTRIENOL], the values for the pIC50 in assay [1] and in assay [2] were 4.82 and 4.83, respectively.

With `O=S(=O)(F)Cc1ccccc1` [PHENYLMETHYLSULFONYLFLUORIDE], the pIC50 in assay [1] was 3.69.

For `CC(C)=CCC1=C2OC(C)(C)[C@@H](CC=C(C)C)C[C@@]23C[C@@H](CC=C(C)C)C(C)(C)[C@@](C(=O)c2ccccc2)(C1=O)C3=O` [GARCIMULTIFLORONE A], the values for the pIC50 in assay [1] and in assay [2] were 5.33 and 5.25, respectively.
